ChEMBL document CHEMBL1122405, “Structure--activity relationships for and potentiation of the antimitogenic activity of 2-5A core derived from 2-5A, a mediator of interferon action” (J Med Chem, 1983)

Assays:
Assay type in all cases: functional
Nucleic Acid [1] = assay: Percent inhibition of DNA synthesis ([Me-3H] thymidine incorporation) at 5 uM concentration
Summary of the method: (§1)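 Balb/c 3T3 cells were grown to confluence in Eagle's MEM with 10% fetal calf serum. They were synchronized in serum-free medium containing 10% spent medium, then stimulated with fresh medium plus 10% FCS, with or without oligonucleotide at a final 5 or 50 μM. At set intervals, duplicate cultures were pulsed 1 h with [3H]thymidine (40 Ci/mmol) and TCA-insoluble cpm counted. % inhibition = 100[1 − treated/control], using cpm summed over the control peak DNA-synthesis period (e.g. 15–16, 17–18, 19–20 h).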

[2] = Percent inhibition of protein synthesis ([35S]methionine incorporation) at 50 uM concentration
Summary of the method: (§2)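 Confluent Balb/c 3T3 cells were synchronized in methionine-free, serum-free medium containing 10% spent medium. They were then stimulated with fresh methionine-free medium plus 10% fetal calf serum, with or without oligonucleotide at a final 5 or 50 μM. At set intervals, duplicate cultures were pulse-labeled 1 h with [35S]methionine (147 mCi/mmol) and TCA-insoluble cpm measured. % inhibition = 100[1 − treated cpm/untreated cpm].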

[3] = Percent inhibition of protein synthesis ([35S]methionine incorporation) at 5 uM concentration; summary of the method: as §2
Nucleic Acid [4] = assay: Percent inhibition of DNA synthesis ([Me-3H] thymidine incorporation) at 50 uM concentration; summary of the method: as §1

Nc1ncnc2c1ncn2[C@@H]1O[C@H](COP(=O)(O)O[C@@H]2[C@H](O)[C@@H](COP(=O)(O)O[C@@H]3[C@H](O)[C@@H](COP(=O)(O)O)O[C@H]3n3cnc4c(N)ncnc43)O[C@H]2n2cnc3c(N)ncnc32)[C@@H](O)[C@H]1O
inhibition (Nucleic Acid [1]): 15% | inhibition [2]: 33% | inhibition [3]: 0% | inhibition (Nucleic Acid [4]): 54%

Nc1ncnc2c1ncn2[C@@H]1O[C@H](COP(=O)(O)O[C@@H]2[C@H](O)[C@@H](COP(=O)(O)O[C@@H]3[C@H](O)[C@@H](COP(=O)(O)OP(=O)(O)OP(=O)(O)O)O[C@H]3n3cnc4c(N)ncnc43)O[C@H]2n2cnc3c(N)ncnc32)[C@@H](O)[C@H]1O
inhibition (Nucleic Acid [1]): 11% | inhibition [2]: 21% | inhibition [3]: 11% | inhibition (Nucleic Acid [4]): 27%

Nc1ncnc2c1ncn2[C@@H]1O[C@H](COP(=O)(O)O[C@@H]2[C@H](O)[C@@H](COP(=O)(O)O[C@@H]3[C@H](O)[C@@H](CO)O[C@H]3n3cnc4c(N)ncnc43)O[C@H]2n2cnc3c(N)ncnc32)[C@@H](O)[C@H]1O
inhibition (Nucleic Acid [1]): 14% | inhibition [2]: 14% | inhibition [3]: 0% | inhibition (Nucleic Acid [4]): 48%
